Source: PubChem BioAssay (SRMLSC)
bCat KO growth = primary screen for growth suppressors in beta-catenin knockout HCT116 cells (colon tumor, human). HCT116 beta-catenin knockout viability, CellTiter-Glo, 60 h; hits give low values. viability, % at 10 µM. 140,000 compounds, 1.5% hits;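 active = viability at or under a set limit, the compound median less 4 SD, cut at about 6% in these data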
HUVEC prolif 384 = inhibitors of HUVEC proliferation, primary screen, cell-based, 384-well; CellTiter-Glo luminescence, 72 h; hits give low values; viability, % at 10 µM (by protocol); 86,000 compounds, 1.1% hits;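 active = viability at or below 30%; inactive = viability above 30%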
PTEN del growth = growth suppression of PTEN-null HCT116, primary screen, cell-based, CellTiter-Glo | viability, % at 10 µM | AID 827, 2007 | 140,000 compounds, 1.2% hits | HCT116 PTEN-null viability, 60 h; hits give low values;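 active = viability at or below a set limit, 4 SD under the median of all tested compounds, cut at about 3.7% in these data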;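 note: PTEN knockout HCT116 line with beta catenin targeted HCT116 as companion control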
H69AR inhibit = proliferation blockers of H69AR lung cancer cells, primary screen, cell-based, human, 86K library | viability, % at 10 µM | AID 598, 2007 | H69AR lung tumor viability, ATP luminescence, 72 h; hits give low values | 85,000 compounds, 6% hits;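 active = viability at or below 40%; inactive = viability above 40%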;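 note: multidrug resistant small cell line overexpressing MRP-1 efflux transporter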
Fibroblast inh = antiproliferative effect on LL 47 fibroblasts – human, LL 47 cells, CellTiter-Glo luminescence, primary screen; LL 47 human lung fibroblast viability, ATP luminescence; hits give low values; viability, % at 10 µM; 85,000 compounds, 1.1% hits; AID 719, 2007;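 active = viability at or below 50% in the single dose screen; inactive = viability above 50%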;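 note: compound exposure lasted 72 h before the ATP readout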
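test system = LL 47 human lung fibroblasts | amount = 1,150 fibroblasts seeded per well | medium = 15% FBS in IMEM | times = overnight cell rest, 72 h compound treatment at 37 °C | measured by = CellTiter-Glo luminescence measuring cellular ATP | read-out = viability percentage against median untreated-cell control | benchmarks = cell-only wells, no compound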
Numbers stand for hits; – = inactive; · = no result given. This is one part of a sample in which hits are shown more often than they occur.

SMILES | bCat KO growth | HUVEC prolif 384 | PTEN del growth | H69AR inhibit | Fibroblast inh
CCCCn1c(=O)c(C(=O)Nc2ccccc2S(N)(=O)=O)c(O)c2ccccc21 | – | – | – | 23 | –
CCCCCCCSc1cc(OC)c(CCN(C)C)cc1OC | 1.2 | · | 1.3 | · | ·
Clc1cccc(CN2CCCCC2c2cccnc2)c1 (stereo not drawn) | · | – | · | – | –
NC(=O)c1cn(C2OC(CO)C(O)C2O)c2ncnc(N)c12 (stereo not drawn) | 2.7 | · | 3.0 | · | ·
c1ccc(Cn2ccnc2)cc1 | – | – | – | – | –
COc1ccc(Oc2cc(NC(=O)c3nn(C)cc3[N+](=O)[O-])cc([N+](=O)[O-])c2)cc1 | 1.6 | · | 1.4 | · | ·
O=P(c1ccccc1)(c1ccccc1)N1CCCCC1 | – | · | – | · | ·
Oc1cccc(/C=N/NP(=S)(c2ccccc2)c2ccccc2)c1 | – | · | – | · | ·
O=C(NC1CN2CCC1CC2)c1cc(Cl)c([N+](=O)[O-])c2nc[nH]c12 (stereo not drawn) | 0.8 | · | 0.6 | · | ·
C[C@@H]1C(=O)O[C@@H]2[C@H](O)C34[C@@H]5OC(=O)C3(O[C@H]3OC(=O)[C@H](O)C34[C@H](C(C)(C)C)[C@H]5O)[C@@]12O (stereo partly drawn) | – | · | – | · | ·
CCCCCCn1c(O)c(C=NC2CCCCC2N)c(=O)[nH]c1=O (stereo not drawn) | – | 5.0 | – | 29 | –
Cc1ccc2c(c1)CC1(CN2C)C(=O)NC(=O)N(CCC2=CCCCC2)C1=O (stereo not drawn) | – | – | – | – | –
CCCCCSc1cc(OC)c(CCN)cc1OC | – | · | – | · | ·
CCOP(=S)(OCC)SCC(=O)NC(C(=O)O)C(C)C (stereo not drawn) | – | – | – | – | –
COC(=O)CC1=C(C(=O)OC)C2(C(=O)Nc3c(C)cccc32)C(C#N)=C(N)O1 (stereo not drawn) | – | – | – | – | –
O=C1C(=O)c2ccccc2-c2ccccc21 | 1.7 | · | 2.2 | · | ·
CN1/C(=C\C=C\C2=[N+](C)c3ccc4ccccc4c3C2(C)C)C(C)(C)c2ccccc21 | 0.4 | 2.0 | 0.1 | 0.1 | 1.6
c1ccc(-c2[nH]c[n+](CC3CO3)c2-c2ccccc2)cc1 (stereo not drawn) | – | · | – | · | ·
O=C(Nc1cccnc1)c1c(O)c2c(n(Cc3ccccc3)c1=O)CCCC2 | – | – | – | – | –
CN1/C(=C\C=Nc2ccccc2)C(C)(C)c2ccccc21 | – | · | – | · | ·
NS(=O)(=O)c1ccc(N=Cc2c(O)n(C3CCCCC3)c(=O)n(C3CCCCC3)c2=O)cc1 | – | 1.8 | · | 0.9 | 39
CCCCCCC(=O)c1c(O)n(-c2ccccc2OC)c(=O)[nH]c1=O | – | · | – | · | ·
Clc1ccc(COC(Cn2ccnc2)c2ccc(Cl)cc2Cl)cc1 (stereo not drawn) | – | 9.2 | – | 26 | –
Cc1[nH]c2c(C(F)(F)F)cccc2c1CCN | – | – | – | 18 | –
Nc1c2c(nc3sc4c(c13)CCCC4)CCCCC2 | 4.1 | · | – | · | ·
SMILES | bCat KO growth | HUVEC prolif 384 | PTEN del growth | H69AR inhibit | Fibroblast inh
CCC(CC)C1C(C#N)=C(N)Oc2c1c(=O)oc1ccccc21 (stereo not drawn) | – | – | – | 37 | –
COc1ccccc1/C=C1/C(=N/O)C2CCN1CC2 | – | – | – | – | ·
CCn1c(O)c(C=Nc2ccc(S(N)(=O)=O)cc2)c(=O)n(CC)c1=S | – | · | – | · | ·
O=C(C1CC(=O)N(C2CCCCCCC2)C1)N1CCC2(CC1)OCCO2 (stereo not drawn) | – | – | – | – | –
O=C1CC(N2CCC(n3c(=O)[nH]c4ccccc43)CC2)C(=O)N1c1ccc(F)cc1 (stereo not drawn) | – | – | – | – | –
CC(N=Cc1c(O)[nH]c(=O)[nH]c1=O)c1ccccc1 (stereo not drawn) | – | – | – | – | –
O=P(Nc1ccccc1)(Nc1ccccc1)Oc1cccc(Cl)c1 | – | · | – | · | ·
CCn1ncc(/C=C2/CC3C4CC=C5CC(O)CCC5(C)C4CCC3(C)C2=O)c1C (stereo not drawn) | · | – | · | – | –
O=C1C(=O)c2cccc3cccc1c23 | – | · | – | · | ·
CCCNC(=O)c1c(N)n(Cc2ccco2)c2nc3ccccc3nc12 | – | – | – | 26 | –
c1cc2n(c1)-c1c(ccc3c1OCO3)CNC2c1ccc2c(c1)OCO2 (stereo not drawn) | – | · | – | · | ·
CN(C)c1ccc(/C=C/[N+](=O)[O-])cc1 | 2.7 | · | 3.5 | · | ·
Clc1ccc(CSC(Cn2ccnc2)c2ccc(Cl)cc2Cl)cc1 (stereo not drawn) | – | – | – | 9.2 | –
O=C1NC(=O)C(=Cc2cn(CCOc3ccc4c(c3)OCO4)c3ccccc23)C(=O)N1 | – | – | – | – | 48
O=c1[nH]c(=O)n(Cc2ccccc2)c(O)c1C=NCCN1CCOCC1 | – | – | – | – | –
Nc1c(C(=O)NCc2ccco2)c2nc3ccccc3nc2n1CCN1CCCCC1 | – | 19 | – | 1.2 | –
CCCCn1c(=O)c(C(=O)NCc2ccncc2)c(O)c2ccccc21 | – | – | – | – | –
CCn1nc(-c2ccccc2)nc2c(=O)n(C)c(=O)nc1-2 | 0.7 | · | 1.4 | · | ·
C#CCN1C(=O)C2(C(C#N)=C(N)OC(C)=C2C(=O)OCc2ccccc2)c2ccccc21 (stereo not drawn) | – | – | – | 30 | ·
FC(F)(F)c1ccc2c(c1)ncn2C1CCN(Cc2nnnn2C2CCCCC2)CC1 | – | – | – | 37 | –
CC1(C)C[C@H]2C=C(C=O)[C@]3(C=O)C[C@]3(C)[C@H]2C1 | 2.0 | · | 1.8 | · | ·
CN1CSC(=S)N(C)C1 | – | – | – | 28 | –
CC1CCC/C=C/C2CC(O)CC2C(O)/C=C/C(=O)O1 (stereo not drawn) | 2.8 | 8.3 | – | 2.9 | 11
c1ccc2c(NC3=NCCS3)cccc2c1 | – | – | – | – | –
CCN(CC)S(=O)(=O)c1cc(NC(=O)C(C)N2CC=C(c3ccccc3)CC2)ccc1C (stereo not drawn) | – | · | – | · | ·
SMILES | bCat KO growth | HUVEC prolif 384 | PTEN del growth | H69AR inhibit | Fibroblast inh
Cc1nc2c(=O)n(C)c(=O)nc-2n(C)n1 | 1.5 | 5.6 | 1.5 | 2.6 | 2.5
CN(C)CC1CSCCC1(O)c1cccc(Cl)c1 (stereo not drawn) | – | – | – | – | –
COc1ccc(C2NCc3ccc4c(c3-n3cccc32)OCO4)cc1O (stereo not drawn) | – | – | – | 29 | –
C/C(=C\c1ccc(N(C)C)cc1)[N+](=O)[O-] | – | · | 2.1 | · | ·
CC(C)CNC(=O)c1c(N)n(Cc2ccco2)c2nc3ccccc3nc12 | – | – | – | 34 | –
COC(=O)C(O)(c1c(C)[nH]c2ccccc12)C(F)(F)F (stereo not drawn) | – | – | – | – | –
O=c1[nH]c2ccccc2n1C1CCN(CCCC(c2ccc(F)cc2)c2ccc(F)cc2)CC1 | 1.4 | 2.7 | 1.1 | 1.7 | –
CCC(=NCc1ccco1)c1c(O)n(C2CCCCC2)c(=O)[nH]c1=O | – | – | – | 32 | –
